From PubChem
rCAG binder = r(CAG) repeat RNA binding | TO-PRO-1 dye displacement fluorescence | inhibition, % at 3 µM | 370,000 tested, 1.3% active;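 active = inhibition above the plate cutoff, the mean of all test compounds on that plate plus 3 SD, cut at about 35% in these data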;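 note: higher means more dye released from RNA so lower well fluorescence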
SIAE inh = blocks human sialic acid acetylesterase. SIAE FP-Rh probe binding, fluorescence polarization. Q9HAT2. inhibition, % at 9.66 µM. 370,000 tested, 0.69% active. AID 1053197;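 active = inhibition above a cutoff: mean of compounds within the control limits plus 3 SD of those, cut at about 17% in these data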
Target sequence (Q9HAT2 whole entry, looked up): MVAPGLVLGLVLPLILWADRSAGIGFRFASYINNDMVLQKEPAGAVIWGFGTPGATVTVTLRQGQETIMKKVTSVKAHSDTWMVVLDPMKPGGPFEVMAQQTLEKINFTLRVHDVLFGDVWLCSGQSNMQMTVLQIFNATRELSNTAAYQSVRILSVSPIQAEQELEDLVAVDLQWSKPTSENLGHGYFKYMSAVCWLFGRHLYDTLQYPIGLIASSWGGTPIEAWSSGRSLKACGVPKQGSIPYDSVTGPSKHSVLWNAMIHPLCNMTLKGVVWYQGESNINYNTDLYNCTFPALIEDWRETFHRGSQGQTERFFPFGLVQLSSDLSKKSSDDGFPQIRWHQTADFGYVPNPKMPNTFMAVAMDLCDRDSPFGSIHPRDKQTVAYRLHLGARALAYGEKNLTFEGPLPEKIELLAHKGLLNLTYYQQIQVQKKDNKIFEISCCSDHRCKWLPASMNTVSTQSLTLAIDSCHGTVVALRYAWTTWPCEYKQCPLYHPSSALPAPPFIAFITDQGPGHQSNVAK
TCR-CD3 inh = blocks the human TCR-CD3 interaction. TAMRA-labeled TCR probe fluorescence, biochemical. inhibition, % at 9.4 µM. 360,000 tested, 0.37% active. AID 651800; in the data active = inhibition above about 19%;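 note: recombinant mutant TCR 2C K166C tagged with TAMRA read by polarization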
HTRA1 inhibitor = blocks human HTRA1 serine peptidase; Q92743; recombinant HTRA1, FP-rhodamine activity-based probe, fluorescence polarization; inhibition, % at 5.96 µM; 340,000 tested, 0.5% active; in the data active = inhibition above about 36%
mABHD4 FP = inhibitors of mouse ABHD4 | Q8VD66 | purified mABHD4, FP-Rh probe fluorescence polarization | inhibition, % at 8.92 µM | 370,000 tested, 0.54% active;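 active = inhibition exceeding the mean over every tested compound plus 3 SD, cut at about 30% in these data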
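Material: mouse ABHD4 enzyme, wild type; Benchmarks: S159A mutant high control, sample median low control; Buffer or medium: HEPES pH 7.0, NaCl, Pluronic buffer; Signal: fluorescence polarization; Read-out: percent inhibition of probe binding, normalized to plate controls; Timing: pre-incubation 45 min, probe exposure 60 min, at 25 °C; Dosing: 8.92 µM, single dose.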
rCAG bind conf = r(CAG) RNA repeat binding, confirmation; TO-PRO-1 dye displacement fluorescence; inhibition, % at 3 µM; 4,300 tested, 70% active; shares compounds with rCAG binder; AID 652065;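 active = inhibition above a per-plate cutoff, the mean inhibition of sample wells plus 3 SD, cut at about 35% in these data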;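 note: loss of TO-PRO-1 fluorescence as compound displaces dye from 1x1 AA loop RNA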
dCAG dye counter = counter-screen for rCAG RNA binders: DNA CAG dye complex inhibitors | shares compounds with rCAG binder | d(CAG) DNA oligo TO-PRO-1 dye displacement, fluorescence | inhibition, % at 3 µM | 4,300 tested, 94% active | AID 652068;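 active = inhibition above its plate's cutoff, the mean test-well inhibition plus 3 SD, cut at about 4.8% in these data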;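 note: hits displace the dye from DNA and so lower well fluorescence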
Hits are given with their value. Most compounds without a hit are left out; they make up all but 2.5% or so of the library.

Screening Cc1ccc(C2=Nn3c(COc4ccc(Cl)cc4)nnc3SC2CC(=O)O)cc1 (centres undefined) returned rCAG binder 47.1, SIAE inh inactive, TCR-CD3 inh inactive, HTRA1 inhibitor inactive, mABHD4 FP inactive, rCAG bind conf 41.5 and dCAG dye counter 10.5.
Screening CC(=O)Nc1nc(-c2ccc(Br)s2)cs1 returned rCAG binder inactive, SIAE inh inactive, TCR-CD3 inh inactive, HTRA1 inhibitor inactive and mABHD4 FP inactive.
Screening Cn1cnnc1Sc1nc2ccccc2nc1NS(=O)(=O)c1ccccc1 returned rCAG binder inactive, SIAE inh inactive, TCR-CD3 inh inactive, HTRA1 inhibitor inactive and mABHD4 FP inactive.
Screening OCC[C@@H]1C[C@@H](O)[C@H](O)[C@]2(Cc3ccccc3CO2)O1 returned rCAG binder inactive, SIAE inh inactive, TCR-CD3 inh inactive, HTRA1 inhibitor inactive and mABHD4 FP inactive.
Screening CCCCCN(CCCCC)C(=O)C(CCC(=O)O)NC(=O)c1ccc(Cl)c(Cl)c1 (centres undefined) returned rCAG binder 53.7, SIAE inh inactive, TCR-CD3 inh inactive, HTRA1 inhibitor inactive, mABHD4 FP inactive, rCAG bind conf 51.6 and dCAG dye counter 11.5.
COC(=O)C(Cc1c[nH]c2ccccc12)NC(=O)CNC(C)=O (centres undefined) was read as rCAG binder inactive, SIAE inh inactive, TCR-CD3 inh inactive, HTRA1 inhibitor inactive and mABHD4 FP inactive.
For Cc1cccc(Nc2nc(N)nc(N)c2N=O)c1 the results were rCAG binder inactive, SIAE inh inactive, TCR-CD3 inh inactive, HTRA1 inhibitor inactive and mABHD4 FP inactive.
`COc1ccc2nc(N3C(=O)C(O)=C(C(=O)c4ccco4)C3c3ccc(C)o3)sc2c1` (centres undefined) gave rCAG binder 53.8, SIAE inh inactive, TCR-CD3 inh inactive, HTRA1 inhibitor inactive, mABHD4 FP inactive, rCAG bind conf 59.1 and dCAG dye counter 18.9.
For COc1ccccc1/C=C1/SC(=O)N(CCC(=O)Nc2ccc(S(=O)(=O)Nc3nccs3)cc2)C1=O the results were rCAG binder 79, SIAE inh inactive, TCR-CD3 inh inactive, HTRA1 inhibitor inactive, mABHD4 FP inactive, rCAG bind conf 80 and dCAG dye counter 46.
For COc1cc(NS(=O)(=O)c2ccc(NC(=O)c3cccnc3)cc2)ncn1 the results were rCAG binder inactive, SIAE inh inactive, TCR-CD3 inh inactive, HTRA1 inhibitor inactive and mABHD4 FP inactive.
Screening CC1=C(C)CS(=O)N(S(=O)(=O)c2ccccc2)C1 (centres undefined) returned rCAG binder inactive, SIAE inh inactive, TCR-CD3 inh inactive, HTRA1 inhibitor inactive and mABHD4 FP inactive.
Cc1cnc(NS(=O)(=O)c2ccccc2)c(Br)c1 was read as rCAG binder inactive, SIAE inh inactive, TCR-CD3 inh inactive, HTRA1 inhibitor inactive and mABHD4 FP inactive.
`COC(=O)c1ccccc1NC(=O)COc1ccc2c(c1)OCO2` gave rCAG binder inactive, SIAE inh inactive, TCR-CD3 inh inactive, HTRA1 inhibitor inactive and mABHD4 FP inactive.
Screening CCCCOc1ccc(C(=O)Nc2ccc(S(=O)(=O)Nc3onc(C)c3C)cc2)cc1 returned rCAG binder 77, SIAE inh inactive, TCR-CD3 inh inactive, HTRA1 inhibitor inactive, mABHD4 FP inactive, rCAG bind conf 53 and dCAG dye counter 21.
Cc1[nH]n(-c2ccccc2)c(=O)c1N=Nc1c(O)cc(S(=O)(=O)N(C)C)c2ccccc12 was read as rCAG binder 41.7, SIAE inh inactive, TCR-CD3 inh inactive, HTRA1 inhibitor inactive, mABHD4 FP inactive, rCAG bind conf 89.0 and dCAG dye counter 66.9.
O=C(CSc1nnc(-c2ccco2)n1-c1ccc(Cl)cc1)Nc1ccc(S(=O)(=O)Nc2nccs2)cc1 was read as rCAG binder 62, SIAE inh inactive, mABHD4 FP inactive, rCAG bind conf 57 and dCAG dye counter 20.
For CCOc1ccc(NC(=S)NCCCn2ccnc2)cc1 the results were rCAG binder inactive, SIAE inh inactive, TCR-CD3 inh inactive, HTRA1 inhibitor inactive and mABHD4 FP inactive.
